Measured values: ChEMBL document CHEMBL1156631 (J Med Chem, 2008)
Values after ≈ are worked out from the molar mass of the structure shown.

How the values were obtained:
[1] = biological target: T1, Cannabinoid receptor 1 (Homo sapiens, UniProt P21554); test: Agonist activity at human recombinant CB1 receptor expressed in Sf9 cells by GTP-europium binding assay relative to CP-55940
How it was run: (§1)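 Membranes were from Sf9 insect cells cotransfected with CB1 or CB2 plus Gαi3 (Bmax 1.7 pmol/mL). Compound (0.01 nM–10 µM, 1% DMSO final) was added to buffer with Hepes, BSA, 10 mM MgCl2, 150 mM NaCl, 5 µM GDP, 10 nM GTP-europium, saponin and membranes (CB1 4.5 µg/well, CB2 14 µg/well). Incubation was 45 min at room temperature, then filtration and washing, with fluorescence read at 615 nm. 100% efficacy was set by 3 µM reference agonist.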

[2] = biological target: T1, Cannabinoid receptor 1; test: Agonist activity at human CB1 receptor expressed in Sf9 cells by GTP-europium binding assay
How it was run: as §1, with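 “µg/well).” for “µg/well). Incubation was 45 min at room temperature, then filtration and washing, with fluorescence read at 615 nm.”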

[3] = biological target: T2, Cannabinoid receptor 2 (Homo sapiens, UniProt P34972); test: Agonist activity at human recombinant CB2 receptor expressed in CHO-K1 cells assessed as inhibition of forskolin-stimulated intracellular cAMP level relative to CP-55940; type: functional, cell-based
How it was run: (§2)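 CHO-K1 cells stably expressing human or rat CB1 or CB2 were used. Compounds were diluted from DMSO into HBSS/HEPES/BSA buffer containing 60 µM forskolin, then combined with 5000 cells/well plus Alexa647 anti-cAMP antibody, 1 h at room temperature. A biotinylated-cAMP detection mix was added for another 1 h. Emission at 665 nm gave concentration-response curves and EC50; Emax is expressed as a percentage of the reference agonist maximum.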

[4] = biological target: T3, Cannabinoid receptor 2 (Rattus norvegicus, UniProt Q9QZN9); test: Agonist activity at rat recombinant CB2 receptor expressed in CHO-K1 cells assessed as inhibition of forskolin-stimulated intracellular cAMP level; type: functional, cell-based; how it was run: as §2
T3 sequence (Q9QZN9 whole entry): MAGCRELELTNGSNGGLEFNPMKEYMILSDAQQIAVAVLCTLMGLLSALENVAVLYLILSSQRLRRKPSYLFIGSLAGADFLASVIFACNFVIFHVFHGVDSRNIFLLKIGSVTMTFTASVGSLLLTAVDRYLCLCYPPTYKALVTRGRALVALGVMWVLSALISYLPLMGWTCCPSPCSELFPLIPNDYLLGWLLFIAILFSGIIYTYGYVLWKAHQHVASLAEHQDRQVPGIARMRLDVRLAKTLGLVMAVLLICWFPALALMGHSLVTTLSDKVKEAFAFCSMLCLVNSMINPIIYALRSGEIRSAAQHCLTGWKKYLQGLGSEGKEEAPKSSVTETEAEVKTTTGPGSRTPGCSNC

[5] = biological target: T4, Cannabinoid receptor 2 (Rattus norvegicus) (UniProt Q9QZN9); test: Agonist activity at rat recombinant CB2 receptor expressed in CHO-K1 cells assessed as inhibition of forskolin-stimulated intracellular cAMP level relative to CP-55940; type: functional, cell-based; how it was run: as §2
T4 sequence (whole entry): T3 sequence (Q9QZN9 whole entry)

[6] = biological target: T1, Cannabinoid receptor 1; test: Agonist activity at human recombinant CB1 receptor expressed in CHO-K1 cells assessed as inhibition of forskolin-stimulated intracellular cAMP level relative to CP-55940; type: functional, cell-based; how it was run: as §2
[7] = Metabolic stability in human liver microsomes; type: ADME, Microsome; conditions: read-out: Stability
[8] = biological target: Cannabinoid receptor 1 (Rattus norvegicus) (UniProt P20272); test: Agonist activity at rat recombinant CB1 receptor expressed in CHO-K1 cells assessed as inhibition of forskolin-stimulated intracellular cAMP level relative to CP-55940; type: functional, cell-based; how it was run: as §2
[9] = biological target: T2, Cannabinoid receptor 2; test: Agonist activity at human recombinant CB2 receptor expressed in CHO-K1 cells assessed as inhibition of forskolin-stimulated intracellular cAMP level; type: functional, cell-based
How it was run: as §2, with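 “h.” for “h. Emission at 665 nm gave concentration-response curves and EC50; Emax is expressed as a percentage of the reference agonist maximum.”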

[10] = biological target: T2, Cannabinoid receptor 2; test: Agonist activity at human recombinant CB2 receptor expressed in Sf9 cells by GTP-europium binding assay
How it was run: as §1, with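 “µg/well).” for “µg/well). Incubation was 45 min at room temperature, then filtration and washing, with fluorescence read at 615 nm.”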

[11] = biological target: T1, Cannabinoid receptor 1; test: Agonist activity at human recombinant CB1 receptor expressed in CHO-K1 cells assessed as inhibition of forskolin-stimulated intracellular cAMP level; type: functional, cell-based
How it was run: as §2, with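 “h.” for “h. Emission at 665 nm gave concentration-response curves and EC50; Emax is expressed as a percentage of the reference agonist maximum.”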

[12] = biological target: Cannabinoid receptor 1 (Rattus norvegicus, UniProt P20272); test: Agonist activity at rat recombinant CB1 receptor expressed in CHO-K1 cells assessed as inhibition of forskolin-stimulated intracellular cAMP level; type: functional, cell-based
How it was run: as §2, with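 “h.” for “h. Emission at 665 nm gave concentration-response curves and EC50; Emax is expressed as a percentage of the reference agonist maximum.”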

[13] = Metabolic stability in rat liver microsomes; type: ADME, Microsome; conditions: read-out: Stability
[14] = biological target: T2, Cannabinoid receptor 2; test: Agonist activity at human recombinant CB2 receptor expressed in Sf9 cells by GTP-europium binding assay relative to CP-55940; how it was run: as §1
[15] = (§3) AUC in rat at 10 mg/kg, po; type: ADME, organism-based, Plasma; set-up: dose 10 mg/kg, route oral; conditions: plasma
[16] = Solubility in simulated intestinal fluid; type: physicochemical; conditions: read-out: Stability
[17] = (§4) Oral bioavailability in rat at 10 mg/kg; type: ADME, organism-based; conditions: in vivo
[18] = Half life in rat at 10 mg/kg, po; type: ADME, organism-based; set-up: dose 10 mg/kg, route oral; conditions: in vivo
[19] = Cmax in rat at 10 mg/kg, po; type: ADME, organism-based; set-up: dose 10 mg/kg, route oral; conditions: in vivo
[20] = biological target: T2, Cannabinoid receptor 2; test: Binding affinity to CB2 receptor
[21] = biological target: T1, Cannabinoid receptor 1; test: Binding affinity to CB1 receptor
[22] = tested on: Rattus norvegicus; test: as §3; type: ADME, organism-based, Plasma; set-up: dose 10 mg/kg, route oral; conditions: in vivo
[23] = tested on: Rattus norvegicus; test: Oral bioavailability in rat; type: ADME, organism-based; conditions: in vivo
[24] = tested on: Rattus norvegicus; test: Clearance in rat at 0.5 mg/kg, iv; type: ADME, organism-based; set-up: dose 0.5 mg/kg, route intravenous; conditions: in vivo
[25] = tested on: Rattus norvegicus; test: as §4; type: ADME, organism-based; conditions: in vivo

Sequence of Cannabinoid receptor 1 (Rattus norvegicus, UniProt P20272) (P20272 whole entry): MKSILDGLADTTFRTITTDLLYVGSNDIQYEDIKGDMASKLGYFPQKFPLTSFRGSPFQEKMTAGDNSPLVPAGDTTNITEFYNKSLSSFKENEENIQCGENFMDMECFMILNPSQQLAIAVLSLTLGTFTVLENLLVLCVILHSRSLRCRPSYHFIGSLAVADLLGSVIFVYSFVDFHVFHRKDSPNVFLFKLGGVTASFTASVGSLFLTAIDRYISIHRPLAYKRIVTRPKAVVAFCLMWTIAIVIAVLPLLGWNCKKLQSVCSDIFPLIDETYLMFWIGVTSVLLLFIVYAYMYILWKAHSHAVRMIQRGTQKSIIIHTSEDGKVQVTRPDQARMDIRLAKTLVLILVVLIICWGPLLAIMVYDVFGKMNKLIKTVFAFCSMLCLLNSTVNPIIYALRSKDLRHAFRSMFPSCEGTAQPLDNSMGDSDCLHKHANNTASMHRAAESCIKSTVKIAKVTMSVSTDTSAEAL
Sequence of Cannabinoid receptor 1 (Rattus norvegicus) (P20272 whole entry): as above
T1 sequence (P21554 whole entry): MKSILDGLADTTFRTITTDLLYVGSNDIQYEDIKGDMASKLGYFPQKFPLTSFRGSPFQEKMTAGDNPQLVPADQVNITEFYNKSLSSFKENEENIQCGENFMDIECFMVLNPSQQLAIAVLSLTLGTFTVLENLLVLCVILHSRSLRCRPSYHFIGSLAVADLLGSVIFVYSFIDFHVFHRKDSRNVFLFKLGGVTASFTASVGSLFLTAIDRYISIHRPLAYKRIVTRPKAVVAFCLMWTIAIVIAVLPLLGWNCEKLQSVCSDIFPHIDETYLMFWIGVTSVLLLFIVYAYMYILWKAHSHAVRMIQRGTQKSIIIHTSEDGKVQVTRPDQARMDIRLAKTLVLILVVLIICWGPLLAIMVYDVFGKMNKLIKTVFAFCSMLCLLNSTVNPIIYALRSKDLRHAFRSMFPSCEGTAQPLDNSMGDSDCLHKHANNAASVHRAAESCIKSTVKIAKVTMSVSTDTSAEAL
T2 sequence (P34972 whole entry): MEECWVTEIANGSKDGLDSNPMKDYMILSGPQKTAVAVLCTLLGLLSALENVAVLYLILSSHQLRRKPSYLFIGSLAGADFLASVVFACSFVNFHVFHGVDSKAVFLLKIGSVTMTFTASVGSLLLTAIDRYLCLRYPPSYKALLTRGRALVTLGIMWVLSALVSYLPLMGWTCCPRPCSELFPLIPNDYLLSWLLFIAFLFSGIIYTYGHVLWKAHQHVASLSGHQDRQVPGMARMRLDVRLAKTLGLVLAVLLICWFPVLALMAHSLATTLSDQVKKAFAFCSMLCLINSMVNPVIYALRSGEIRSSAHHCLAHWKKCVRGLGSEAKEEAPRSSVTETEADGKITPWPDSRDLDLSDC

| Compound | Emax [1] | EC50 [2] | Emax [3] | EC50 [4] | Emax [5] | Emax [6] | microsomal CLint [7] | Emax [8] | EC50 [9] | EC50 [10] | EC50 [11] | EC50 [12] | microsomal CLint [13] | Emax [14] | solubility [16] | half-life [18] | Cmax [19] | other results |
| --- | --- | --- | --- | --- | --- | --- | --- | --- | --- | --- | --- | --- | --- | --- | --- | --- | --- | --- |
| O=C(CCc1nc(-c2ccc(F)cc2Cl)no1)Nc1cnc2ncc(Cl)cc2c1 | 43% | 2300 nM | 97% | 0.4 nM | 100% | 30% | < 100 µL/min/mg | 100% | 0.6 nM | 3.3 nM | > 1000 nM | 220 nM | < 100 µL/min/mg | 110% | – | – | – | – |
| O=C(CCc1nc(-c2ccc(F)cc2Cl)no1)Nc1nc2ccc(OC(F)(F)F)cc2s1 | 36% | 1900 nM | 99% | 6.9 nM | 98% | 36% | < 100 µL/min/mg | 21% | 6.5 nM | 3 nM | > 1000 nM | > 1000 nM | < 100 µL/min/mg | 120% | – | – | – | – |
| Fc1ccc(-c2noc(CCCNc3cnc4ccc(Cl)cc4c3)n2)c(Cl)c1 | 51% | 220 nM | 94% | 1.3 nM | 90% | 88% | – | 85% | 2.2 nM | 1.7 nM | 560 nM | 77 nM | – | 110% | 87 µg/mL (≈ 208 µM) | 5.1 h | 8400 ng/mL | AUC [15]: 43000 ng·h/mL; bioavailability [17]: < 100% |
| O=C(CCc1nc(-c2ccc(F)cc2Cl)no1)Nc1nnc(N2CCCCC2)s1 | 47% | 211 nM | 98% | 1.1 nM | 98% | 38% | < 100 µL/min/mg | 87% | 0.8 nM | 1.2 nM | > 1000 nM | 220 nM | < 100 µL/min/mg | 98% | – | – | – | – |
| O=C(CCc1nc(-c2ccc(F)cc2Cl)no1)Nc1ccc(C(F)(F)F)cc1Cl | – | > 10000 nM | – | – | – | – | – | – | – | 370 nM | – | – | – | 41% | – | 1.6 h | 100 ng/mL | AUC [15]: 460 ng·h/mL; bioavailability [17]: 13% |
| CCn1c2ccccc2c2cc(NC(=O)CCc3nc(-c4ccc(F)cc4)no3)ccc21 | 55% | 1200 nM | 95% | 3.2 nM | 90% | 24% | – | 65% | 4.8 nM | 9.8 nM | 330 nM | 650 nM | – | 95% | – | – | – | – |
| Cc1ccc2c(=O)c(C(=O)NC3CCCCC3)cn(Cc3ccc(F)cc3)c2n1 | – | – | – | – | – | – | – | – | – | – | – | – | – | – | – | – | – | Ki [20]: 5.5 nM; Ki [21]: 15 nM |
| Fc1ccc(-c2noc(CCCNc3cnc4ccc(OC(F)(F)F)cc4c3)n2)c(Cl)c1 | 81% | 1100 nM | 110% | 1.3 nM | 130% | 78% | – | 120% | 2.3 nM | 0.015 nM | 850 nM | 130 nM | – | 110% | 49 µg/mL (≈ 105 µM) | – | – | – |
| O=C(CCc1nc(-c2ccc(F)cc2Cl)no1)Nc1cnc2ccc(Cl)cc2c1 | 82% | 0.9 nM | 99% | 11 nM | 97% | 57% | < 100 µL/min/mg | 99% | 0.5 nM | 1400 nM | 710 nM | 130 nM | < 100 µL/min/mg | 110% | – | – | – | – |
| CCn1c2ccccc2c2cc(NC(=O)CCc3nc(-c4ccccc4F)no3)ccc21 | – | > 10000 nM | 93% | 33 nM | 91% | – | 274 µL/min/mg | – | – | – | > 1000 nM | > 1000 nM | 198 µL/min/mg | 100% | 2 µg/mL (≈ 4.67 µM) | 1.6 h | 100 ng/mL | AUC [22]: 460 ng·h/mL; F [23]: 13%; CL [24]: 20 mL/min/kg; F [25]: 13% |
| N#Cc1cc(NC(=O)CCc2nc(-c3ccc(F)cc3Cl)no2)cnc1OCC(F)(F)F | – | > 10000 nM | 97% | 3.1 nM | 100% | – | – | – | 31 nM | 14 nM | > 1000 nM | > 1000 nM | – | 110% | 24 µg/mL (≈ 51.1 µM) | 3.1 h | 3400 ng/mL | AUC [15]: 21000 ng·h/mL; bioavailability [17]: 36% |
